In ChEMBL document CHEMBL1122871, “Monocyclic pteridine analogues. Inhibition of Escherichia coli dihydropteroate synthase by 6-amino-5-nitrosoisocytosines” (J Med Chem, 1985):

Legend:
[1] = molecular target: T1, Dihydropteroate synthase (Escherichia coli K-12, UniProt P0AC13); experiment: (§1) In vitro inhibition of dihydropteroate synthase from Escherichia coli.; conditions: read-out: I50
T1 sequence (P0AC13 whole entry): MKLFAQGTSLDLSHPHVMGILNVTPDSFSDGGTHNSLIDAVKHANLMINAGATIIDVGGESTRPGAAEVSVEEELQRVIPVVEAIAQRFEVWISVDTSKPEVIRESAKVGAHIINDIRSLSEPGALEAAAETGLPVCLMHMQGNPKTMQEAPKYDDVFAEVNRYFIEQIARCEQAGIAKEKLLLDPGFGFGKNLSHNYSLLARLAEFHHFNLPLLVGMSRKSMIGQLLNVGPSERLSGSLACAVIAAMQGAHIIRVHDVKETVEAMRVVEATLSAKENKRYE
In short: (§2)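 Partially purified synthase from E. coli B. The assay used [14C]carboxy-p-aminobenzoic acid as substrate. Paper chromatography separated radiolabelled dihydropteroate from unreacted substrate. Results were given as the micromolar concentration giving 50% inhibition, or as percent inhibition at a stated concentration.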

[2] = molecular target: T1, Dihydropteroate synthase; experiment: Inhibitory activity against binding of para-aminobenzoic acid to synthase; conditions: read-out: I50
In short: (§3)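 Kinetic runs varied either the pterin substrate or PABA across inhibitor levels. Velocity was nmol dihydropteroate formed in a 12-min incubation at 37 °C, plotted as double reciprocals. Data were computer-fitted to competitive or noncompetitive inhibition models and statistically tested for fit to each model.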

[3] = molecular target: T2, Dihydropteroate synthase (Escherichia coli K-12) (UniProt P0AC13); experiment: Kinetic constant for synthase inhibition; in short: as §3
T2 sequence (whole entry): T1 sequence (P0AC13 whole entry)

[4] = molecular target: T2, Dihydropteroate synthase (Escherichia coli K-12); experiment: as §1; set-up: concentration or dose not given beside the values; conditions: concentration not given here; in short: as §2
[5] = molecular target: T2, Dihydropteroate synthase (Escherichia coli K-12); experiment: In vitro percent inhibition of dihydropteroate synthase from Escherichia coli at 20 uM; in short: as §2

SMILES: CCN(CC)c1nc(N)nc(O)c1N=O
- IC50 [1]: 197 µM

SMILES: Nc1nc(O)c(N=O)c(NCCCCCCCc2ccccc2)n1
- IC50 [1]: 1.4 µM
- IC50 [2]: 1.4 µM

SMILES: Nc1nc(O)c(N=O)c(NCCCOc2ccccc2)n1
- Kis [3]: 0.69 µM
- IC50 [1]: 3.7 µM

SMILES: Nc1nc(O)c(N=O)c(NCc2ccccc2)n1
- IC50 [1]: 12.9 µM

SMILES: N#Cc1c(O)nc(N)nc1NCCCCc1ccccc1
- IC50 [1]: 290 µM

SMILES: CCNc1nc(N)nc(O)c1N=O
- IC50 [1]: 11 µM

SMILES: Nc1nc(O)c(N=O)c(Nc2ccccc2)n1
- IC50 [1]: > 100 µM
- inhibition [4]: < 10%

SMILES: Nc1nc(O)c(N=O)c(NCCCS(=O)(=O)c2ccccc2)n1
- IC50 [1]: 18 µM

SMILES: CNc1nc(N)nc(O)c1N=O
- Kis [3]: 0.085 µM
- IC50 [1]: 1.6 µM

SMILES: Nc1nc(O)c(N=O)c(NCCCCCCc2ccccc2)n1
- IC50 [1]: 9 µM

SMILES: Nc1nc(O)c(N=O)c(NCCCc2ccccc2)n1
- IC50 [1]: 7.8 µM

SMILES: Nc1nccc(O)n1
- IC50 [1]: > 500 µM
- inhibition [4]: < 10%

SMILES: CNc1nc(N)[nH]c(=O)c1[N+](=O)[O-]
- IC50 [1]: 2.8 µM

SMILES: CNc1cc(O)nc(N)n1
- IC50 [1]: > 110 µM
- inhibition [4]: < 10%

SMILES: Nc1nc(O)c(N=O)c(NCCCCCc2ccccc2)n1
- IC50 [1]: 5.9 µM

SMILES: CC(C)Nc1nc(N)nc(O)c1N=O
- IC50 [1]: 208 µM

SMILES: Nc1nc(O)c(N=O)c(NCCCO)n1
- IC50 [1]: 35 µM

SMILES: Nc1nc(O)c(N=O)c(NCCc2ccccc2)n1
- IC50 [1]: 4.2 µM

SMILES: CNc1nc(N)nc(O)c1C=O
- IC50 [1]: > 300 µM
- inhibition [4]: < 10%

SMILES: Nc1nc(O)c(C=O)c(NCCCCc2ccccc2)n1
- IC50 [1]: > 100 µM
- inhibition [4]: < 10%

SMILES: CSc1nc(N)nc(O)c1N=O
- inhibition [5]: 17%

SMILES: Nc1nc(O)c([N+](=O)[O-])c(NCCCCc2ccccc2)n1
- IC50 [1]: 21 µM

SMILES: Nc1ccc(S(=O)(=O)Nc2nccs2)cc1 [SULFATHIAZOLE]
- IC50 [1]: 2.5 µM

SMILES: Cc1cc(NS(=O)(=O)c2ccc(N)cc2)no1 [SULFAMETHOXAZOLE]
- IC50 [1]: 4.7 µM

SMILES: Nc1nc(O)c(N=O)c(NCCCCc2ccccc2)n1
- IC50 [1]: 2.5 µM

SMILES: Nc1nc(O)c(N=O)c(O)n1
- IC50 [1]: > 200 µM
- inhibition [4]: < 10%

SMILES: Nc1nc(N)c(N=O)c(=O)[nH]1
- IC50 [1]: 5.8 µM
